Published values from different studies.
Compare with care: the assays were run in different laboratories.
Target: Protein kinase C eta type (PRKCH, Homo sapiens, UniProt P24723)

Structure (SMILES)	effect on	action	technique	concentration	measurement	value
Cc1nn(C)cc1-c1nc2c(N3CCN(Cc4ccc(Cl)cc4)CC3)c(Cl)cnc2[nH]1	binding		competition with immobilised ligand	1 µM	remaining binding	100%
Nc1ncc(-c2nc(N3CCOCC3)nc(N3CCOCC3)n2)c(C(F)F)n1	cell-free assay		competition with immobilised ligand	10 µM	remaining binding	91%
COc1cc(Nc2ncc(F)c(Nc3ccc4c(n3)NC(=O)C(C)(C)O4)n2)cc(OC)c1OC	binding			10 µM	inhibition	0%
Cn1cc(-c2cccc(N3CCc4c(sc5c4CC(C)(C)C5)C3=O)c2CO)cc(Nc2ccncn2)c1=O	enzyme activity	inhibitor		1 µM	inhibition	20%
Cn1cncc1[C@](O)(COc1ccc(C#N)cc1-c1ccc(OC(F)(F)F)cc1)c1ccc(C#N)cc1	cell-free assay		competition with immobilised ligand	1 µM	remaining binding	94%
Cn1cc(-c2cc(F)cc(N3CCn4c(cc5c4CCCC5)C3=O)c2CO)cc(Nc2ccc(N3CCN(C4COC4)CC3)cn2)c1=O	enzyme activity	inhibitor		0.1 µM	inhibition	4%
N#CC1(c2ccccn2)CCN(Cc2cc(C(=O)O)c(=O)n3ccccc23)CC1	cell-free assay		competition with immobilised ligand	1 µM	remaining binding	100%
COc1ncccc1-c1cnn2ccc(N3CCN(C(=O)OC(C)C)CC3)nc12	binding		competition with immobilised ligand	1 µM	remaining binding	49%
